Reference: ChEMBL document CHEMBL4765349, “Design, synthesis and biological evaluation of novel N-sulfonylamidine-based derivatives as c-Met inhibitors via Cu-catalyzed three-component reaction” (Eur J Med Chem, 2020)

Tests used:
[1] = system: HT-29; assay: cells; settings: Homo sapiens, HT-29, 72 h
[2] = system: MDA-MB-231; assay: Cytotoxicity against human MDA-MB-231 cells assessed as inhibition of cell proliferation measured after 72 hrs by MTT assay; assay type: functional, cell-based; settings: MDA-MB-231, 72 h
[3] = system: A549; assay: cells; settings: Homo sapiens, A549, 72 h
[4] = system: MKN-45; assay: Cytotoxicity against human MKN-45 cells assessed as inhibition of cell proliferation measured after 72 hrs by MTT assay; assay type: functional, cell-based; settings: MKN-45, 72 h
[5] = system: A549; assay: Induction of apoptosis in human A549 cells assessed as early apoptosis at 1 uM measured after 12 hrs by Annexin V-FITC/ Propidium iodide stain based flow cytometry assay relative to control; assay type: functional
In short: (§1)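 Cells double-stained with FITC-annexin V and propidium iodide, then flow cytometry gave the percentages of early and late apoptotic cells.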

[6] = system: A549; assay: Induction of apoptosis in human A549 cells assessed as late apoptosis at 1 uM measured after 12 hrs by Annexin V-FITC/ Propidium iodide stain based flow cytometry assay relative to control; assay type: functional
In short: as §1

IC50 [1] | IC50 [3] | Structure (SMILES) | IC50 [2] | IC50 [4] | Activity [5] | Activity [6]
23.7 µM | 20.4 µM | COc1cc2nccc(Oc3ccc(N/C(Cc4ccccc4)=N\S(=O)(=O)Cc4ccc(F)cc4)cc3F)c2cc1OC | 32.5 µM |  |  | 
30.5 µM | 27.1 µM | CCCCC/C(=N\S(=O)(=O)Cc1ccccc1)Nc1ccc(Oc2ncnc3cc(OC)c(OC)cc23)c(F)c1 |  |  |  | 
10.3 µM | 9.43 µM | COc1cc2nccc(Oc3ccc(N/C(CC4CCCCC4)=N\S(=O)(=O)Cc4ccc(F)cc4)cc3F)c2cc1OC | 19.7 µM | 15.2 µM |  | 
15.5 µM | 13.2 µM | COc1cc2nccc(Oc3ccc(N/C(Cc4cccnc4)=N\S(=O)(=O)Cc4ccc(F)cc4)cc3F)c2cc1OC | 22.3 µM | 18.6 µM |  | 
0.88 µM | 0.71 µM | COCC/C(=N\S(=O)(=O)Cc1ccc(Cl)c(Cl)c1)Nc1ccc(Oc2ccnc3cc(OC)c(OC)cc23)c(F)c1 | 3.32 µM | 1.16 µM |  | 
2.47 µM | 2.14 µM | COCC/C(=N\S(=O)(=O)Cc1cccc(F)c1)Nc1ccc(Oc2ccnc3cc(OC)c(OC)cc23)c(F)c1 | 5.34 µM | 3.52 µM |  | 
3.52 µM | 3.14 µM | COCC/C(=N\S(=O)(=O)Cc1ccccc1)Nc1ccc(Oc2ccnc3cc(OC)c(OC)cc23)c(F)c1 | 6.64 µM | 4.05 µM |  | 
8.03 µM | 7.14 µM | COCC/C(=N\S(=O)(=O)Cc1ccc(Br)cc1)Nc1ccc(Oc2ccnc3cc(OC)c(OC)cc23)c(F)c1 | 12.1 µM | 11.3 µM |  | 
3.16 µM | 2.85 µM | COCC/C(=N\S(=O)(=O)Cc1ccccc1F)Nc1ccc(Oc2ccnc3cc(OC)c(OC)cc23)c(F)c1 | 5.67 µM | 3.26 µM |  | 
0.41 µM | 0.35 µM | COCC/C(=N\S(=O)(=O)Cc1ccc(Cl)cc1)Nc1ccc(Oc2ccnc3cc(OCCCN4CCCCC4)c(OC)cc23)c(F)c1 | 1.12 µM | 0.65 µM |  | 
8.74 µM | 8.02 µM | COCC/C(=N\S(=O)(=O)Cc1ccc(C)cc1)Nc1ccc(Oc2ccnc3cc(OC)c(OC)cc23)c(F)c1 | 13.7 µM | 9.75 µM |  | 
7.06 µM | 6.23 µM | CCCCC/C(=N\S(=O)(=O)Cc1ccc(F)cc1)Nc1ccc(Oc2ccnc3ccsc23)c(F)c1 | 14.6 µM | 9.17 µM |  | 
0.55 µM | 0.38 µM | COCC/C(=N\S(=O)(=O)Cc1ccc(Cl)cc1)Nc1ccc(Oc2ccnc3cc(OCCCN4CCC(C)CC4)c(OC)cc23)c(F)c1 | 1.56 µM | 0.76 µM |  | 
0.78 µM | 0.67 µM | COCC/C(=N\S(=O)(=O)Cc1ccc(Cl)c(Cl)c1)Nc1ccc(Oc2ccnc3cc(OCCCN4CCCCC4)c(OC)cc23)c(F)c1 | 0.93 µM | 0.88 µM |  | 
32.6 µM | 28.4 µM | COc1cc2nccc(Oc3ccc(N/C(Cc4ccccc4)=N\S(=O)(=O)Cc4ccccc4)cc3F)c2cc1OC |  | 26.3 µM |  | 
11.2 µM | 10.1 µM | COc1cc2nccc(Oc3ccc(N/C(Cc4ccsc4)=N\S(=O)(=O)Cc4ccc(F)cc4)cc3F)c2cc1OC | 19.5 µM | 11.9 µM |  | 
8.26 µM | 7.55 µM | CCCCC/C(=N\S(=O)(=O)Cc1ccccc1)Nc1ccc(Oc2ccnc3cc(OC)c(OC)cc23)c(F)c1 | 12.8 µM | 9.28 µM |  | 
9.63 µM | 8.68 µM | CCCCC/C(=N\S(=O)(=O)Cc1ccccc1)Nc1ccc(Oc2ccnc3ccsc23)c(F)c1 | 15.3 µM | 11.5 µM |  | 
0.59 µM | 0.47 µM | COCC/C(=N\S(=O)(=O)Cc1ccc(Cl)c(Cl)c1)Nc1ccc(Oc2ccnc3cc(OCCCN4CCOCC4)c(OC)cc23)c(F)c1 | 1.04 µM | 0.72 µM |  | 
0.36 µM | 0.32 µM | COCC/C(=N\S(=O)(=O)Cc1ccc(Cl)cc1)Nc1ccc(Oc2ccnc3cc(OCCCN4CCN(C)CC4)c(OC)cc23)c(F)c1 | 1.24 µM | 0.61 µM |  | 

IC50 [1] | IC50 [3] | Structure (SMILES) | IC50 [2] | IC50 [4] | Activity [5] | Activity [6]
4.12 µM | 3.76 µM | COc1cc2nccc(Oc3ccc(N/C(C)=N/S(=O)(=O)Cc4ccc(F)cc4)cc3F)c2cc1OC | 7.65 µM | 4.55 µM |  | 
18.6 µM | 17.3 µM | CCCCC/C(=N\S(=O)(=O)Cc1ccccc1)Nc1ccc(Oc2ncnc3ccsc23)c(F)c1 | 25.6 µM | 21.9 µM |  | 
2.85 µM | 2.56 µM | CCCCOc1cc2nccc(Oc3ccc(N/C(CCOC)=N/S(=O)(=O)Cc4ccc(Cl)cc4)cc3F)c2cc1OC | 5.46 µM | 3.05 µM |  | 
8.02 µM | 7.54 µM | COCC/C(=N\S(=O)(=O)Cc1cccc(C)c1)Nc1ccc(Oc2ccnc3cc(OC)c(OC)cc23)c(F)c1 | 13.1 µM | 9.15 µM |  | 
14.5 µM | 12.2 µM | COc1cc2nccc(Oc3ccc(N/C(CC4CCCCC4)=N\S(=O)(=O)Cc4ccccc4)cc3F)c2cc1OC | 20.4 µM | 16.3 µM |  | 
0.74 µM | 0.61 µM | COCC/C(=N\S(=O)(=O)Cc1ccc(Cl)c(Cl)c1)Nc1ccc(Oc2ccnc3cc(OCCCN4CCN(C)CC4)c(OC)cc23)c(F)c1 | 1.35 µM | 0.82 µM |  | 
0.91 µM | 0.62 µM | COCC/C(=N\S(=O)(=O)Cc1ccc(Cl)cc1)Nc1ccc(Oc2ccnc3cc(OC)c(OC)cc23)c(F)c1 | 2.32 µM | 1.05 µM |  | 
22.1 µM | 18.6 µM | CCCCC/C(=N\S(=O)(=O)Cc1ccc(F)cc1)Nc1ccc(Oc2ncnc3cc(OC)c(OC)cc23)c(F)c1 | 31.8 µM | 23.4 µM |  | 
0.88 µM | 0.72 µM | COCC/C(=N\S(=O)(=O)Cc1ccc(Cl)c(Cl)c1)Nc1ccc(Oc2ccnc3cc(OCCCN4CCC(C)CC4)c(OC)cc23)c(F)c1 | 1.98 µM | 1.15 µM |  | 
5.18 µM | 4.6 µM | CCCCC/C(=N\S(=O)(=O)Cc1ccc(F)cc1)Nc1ccc(Oc2ccnc3cc(OC)c(OC)cc23)c(F)c1 | 9.04 µM | 5.54 µM |  | 
20.6 µM | 18.1 µM | COc1cc2nccc(Oc3ccc(N/C(Cc4cccnc4)=N\S(=O)(=O)Cc4ccccc4)cc3F)c2cc1OC | 28.3 µM | 22.9 µM |  | 
4.85 µM | 4.15 µM | COCC/C(=N\S(=O)(=O)Cc1ccccc1C)Nc1ccc(Oc2ccnc3cc(OC)c(OC)cc23)c(F)c1 | 8.19 µM | 5.16 µM |  | 
16.5 µM | 14.3 µM | COc1cc2nccc(Oc3ccc(N/C(Cc4ccsc4)=N\S(=O)(=O)Cc4ccccc4)cc3F)c2cc1OC | 23.8 µM |  |  | 
 |  | COc1cc2c(Oc3ccc(NC(=O)C4(C(=O)Nc5ccc(F)cc5)CC4)cc3F)ccnc2cc1OCCCN1CCOCC1 [FORETINIB] |  |  | 11.25% | 22.9%
13.2 µM | 11.3 µM | COCC/C(=N\S(=O)(=O)Cc1ccc(C(F)(F)F)cc1)Nc1ccc(Oc2ccnc3cc(OC)c(OC)cc23)c(F)c1 | 20.4 µM | 15.3 µM |  | 
4.05 µM | 3.53 µM | CCCCOc1cc2nccc(Oc3ccc(N/C(CCOC)=N/S(=O)(=O)Cc4ccc(Cl)c(Cl)c4)cc3F)c2cc1OC | 7.19 µM | 4.36 µM |  | 
5.85 µM | 5.16 µM | COc1cc2nccc(Oc3ccc(N/C(C)=N/S(=O)(=O)Cc4ccccc4)cc3F)c2cc1OC | 9.29 µM | 5.99 µM |  | 
1.68 µM | 1.42 µM | COCC/C(=N\S(=O)(=O)Cc1ccc(F)cc1)Nc1ccc(Oc2ccnc3cc(OC)c(OC)cc23)c(F)c1 | 4.24 µM | 2.15 µM |  | 
11.2 µM | 10.3 µM | CCCCC/C(=N\S(=O)(=O)Cc1ccc(F)cc1)Nc1ccc(Oc2ncnc3ccsc23)c(F)c1 | 16.8 µM | 12.5 µM |  | 
